Assay outcomes deposited in PubChem BioAssay by several laboratories.
An excerpt weighted towards active compounds, which were near 2.1% of everything screened.
MT stabilizer = microtubule stabilizers in HeLa cells. hit rate 0.83% among 200,000. % tubulin-high responders, % at 10 µM. HeLa tubulin immunostaining HCS, 24 h; share of cells brighter than vehicle mean+2SD;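 active = plate Z-score above 3 for both tubulin-high and condensed-nucleus cell shares, with cell loss under 80%, at 10 µM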;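 note: anti alpha tubulin signal scored within the nucleus-defined area of each cell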
KLF5 inh = kruppel-like factor 5 inhibition; DLD-1 KLF5 promoter-luciferase reporter, luminescence; inhibition, % at 5 µM; hit rate 0.23% among 290,000; AID 1700;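 active = inhibition above a per-plate limit of that plate's mean compound inhibition plus 3 SD, cut at about 60% in these data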;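 note: 0% = DMSO wells and 100% = LY294002 at 200 µM; higher means less KLF5 promoter-driven luciferase light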
IEC-6 tox-1 = kills IEC-6 intestinal cells in KLF5 counter-screen; IEC-6 cytotoxicity, luminescence viability; inhibition, % at 5 µM; hit rate 0.78% among 290,000; AID 1825; in the data active = inhibition above about 22%;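 note: 0% = plate median of test compound wells and 100% = cytotoxic reference compound wells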
Ba/F3 V617F tox = lowers viability of Ba/F3 cells expressing EpoR and JAK2V617F | ATP luminescence | inhibition, % at 5.6 µM | hit rate 1.1% among 220,000;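 active = inhibition above the campaign mean plus 3 SD over all tested compounds, cut at about 24% in these data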;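 note: cytokine-independent growth of Ba/F3 cells driven by EpoR plus mutant JAK2; 0% = DMSO-treated cells and 100% = JAK inhibitor I control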
BaF3 tox = reduces parental Ba/F3 cell viability, JAK2V617F counter-screen. CellTiter-Glo ATP luminescence. inhibition, % at 5.6 µM. hit rate 1.1% among 220,000;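 active = inhibition above a per-campaign cutoff, the mean inhibition of all tested compounds plus 3 SD, cut at about 27% in these data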;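 note: 0% = DMSO wells and 100% = JAK Inhibitor I control wells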
b-catenin transl = alters nuclear translocation of beta-catenin in HeLa cells; immunofluorescence imaging; nuclear translocation activity, % at 5 µM; hit rate 0.3% among 190,000;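 active = nuclear translocation activity above 50% at 5 µM, with a well cell count of 50 or more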;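 note: per-cell ratio of nuclear to cytoplasmic median beta-catenin stain intensity; plate controls were DMSO negative control for no effect and GSK-3 inhibitor IX positive control for full effect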
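Test system: human HeLa cell line; Doses: 5 µM primary, 0.02–20 µM confirmation; Incubation: 24 h compound exposure, 37°C; Detection: beta-catenin immunofluorescence imaging with DAPI; Read-out: beta-catenin nuclear/cytoplasmic ratio, % activation.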
KLF5 inh confirm = confirmation of KLF5 inhibitors. shares compounds with KLF5 inh. DLD-1 KLF5 promoter firefly luciferase reporter, luminescence. inhibition, % at 4 µM. hit rate 79% among 610. AID 1834;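 active = inhibition above a set limit taken from the earlier primary screen, cut at about 63% in these data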;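 note: 0% = DMSO wells and 100% = LY294002 at 200 µM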
IEC-6 tox-2 = rat IEC-6 cytotoxicity, KLF5 inhibitor counter-screen. shares compounds with KLF5 inh. IEC-6 rat intestinal cells, viability luminescence. inhibition, % at 4 µM. hit rate 56% among 610; in the data active = inhibition above about 23%;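 note: cells exposed to compounds for 48 hours before viability read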
The depositor's hits bear a star; . = no result given.

SMILES	MT stabilizer	KLF5 inh	IEC-6 tox-1	Ba/F3 V617F tox	BaF3 tox	b-catenin transl	KLF5 inh confirm	IEC-6 tox-2
COC(=O)c1nn(-c2ccc3c(c2)CCN3C(C)=O)cc1O	2	75*	2	5	7	-1	78*	9
N#Cc1cccc(NC(=O)COC(=O)c2cccc(N3C(=O)c4ccccc4C3=O)c2)c1	2	8	-10	1	4	-1	.	.
COC(=O)c1ccc(/C=N/N2CCN(Cc3ccc(C)cc3C)CC2)cc1	3	-9	-4	-4	2	.	.	.
COc1cccc(/C=N/NC(=O)c2cc3c(OC)ccc(OC)c3[nH]2)c1O	.	88*	12	.	.	.	72*	-2
O=C(CSc1ccccn1)C12CC3CC(CC(C3)C1)C2	1	-8	3	1	7	0	.	.
CN(C)c1cccc(C(=O)Nc2cc(C(F)(F)F)ccc2-n2cnc3ccccc32)c1	4	3	1	4	5	0	.	.
CCc1nnc(NC(=O)C(NC(=O)c2ccccc2Cl)C(C)C)s1 (configuration not stated)	4	14	-2	0	1	-1	.	.
Cc1nc(SCC2(C)CC2(Cl)Cl)n[nH]1 (configuration not stated)	3	-29	-7	-2	-3	0	.	.
CCOc1ccc(N=Nc2ccc(O)c3ncccc23)cc1	.	65*	14	.	.	.	19	-1
CCCCCCCC[n+]1cccc2c3ccccc3ccc21	2	82*	45*	100*	85*	.	93*	43*
O=[N+]([O-])c1ccc2[nH]ncc2c1	2	11	4	-3	5	1	.	.
CCN(CC)c1ccc(/C=N/NC(=O)c2cccc(S(=O)(=O)Nc3ccccc3OC)c2)c(O)c1	5	74*	31*	10	4	.	79*	33*
COc1ccc(/C=N/n2cnc3c([nH]c4ccc(C)cc43)c2=O)cc1CN1CCCC1	.	-13	6	4	6	0	.	.
COc1ccc(S(=O)(=O)Nc2cccc(-c3ccc4nncn4n3)c2)cc1F	30*	70*	59*	81*	79*	3	81*	34*
COc1ccc(-c2nnc3ccc(SC)nn23)cc1	5	-29	2	1	10	-2	.	.
O=C(COC(=O)c1cc(=O)[nH]c2ccccc12)Nc1nc(-c2ccccc2)cs1	3	-43	-5	-2	3	3	.	.
CSCCC(NS(=O)(=O)c1ccccc1F)C(=O)Nc1cccc(C)n1 (configuration not stated)	.	-32	3	.	.	.	.	.
CCOC(=O)/C=c1\s/c(=C\c2ccc3cc(OC)ccc3c2)c(=O)n1CC(=O)NCc1ccc2c(c1)OCO2	2	-12	1	-4	2	1	.	.
O=C(CN1C(=O)c2ccccc2S1(=O)=O)c1ccccc1Cl	.	70*	0	.	.	.	46	-2
O=c1cc(-c2ccccc2)[nH]c2ccccc12	32*	65*	84*	82*	79*	193*	83*	57*
Cc1ccc2c(c1)S/C(=C\c1cccc[n+]1C)N2CCO	.	-17	-5	.	.	.	.	.
CC(C)Cn1c(=O)c(C2=NS(=O)(=O)c3ccccc3N2)c(O)c2ccccc21	1	0	0	-2	-1	.	.	.
Cc1ccc(NC(=O)C2CCCN(S(=O)(=O)c3ccc4[nH]c(=O)ccc4c3)C2)c(C)c1 (configuration not stated)	.	5	-2	.	.	.	.	.
CN=c1scc(-c2cccs2)n1/N=C/c1ccccc1O	3	108*	-13	-1	9	.	95*	-6
COc1ccc(S(=O)(=O)N2CCCCC2)cc1NC(=O)CSc1ncnc2ccccc12	4	-18	2	0	1	1	.	.
SMILES	MT stabilizer	KLF5 inh	IEC-6 tox-1	Ba/F3 V617F tox	BaF3 tox	b-catenin transl	KLF5 inh confirm	IEC-6 tox-2
Cc1cc(C)n(Cc2ccc(F)cc2)c(=O)c1C#N	4	-13	-5	-2	7	1	.	.
CCCC(=O)NC(c1ccc(OC)cc1)c1ccc2cccnc2c1O (configuration not stated)	8.7*	90*	38*	54*	66*	0	96*	92*
Cn1cccc1-c1cc(C(=O)N/N=C/c2cc(Br)ccc2O)[nH]n1	.	65*	12	.	.	.	79*	-2
COc1cc(OC)c2cc(C(=O)N/N=C/c3ccccc3O)[nH]c2c1	.	84*	15	.	.	.	57	2
COc1ccc2[nH]c(C(=O)N/N=C/c3ccc(O)cc3O)cc2c1	.	84*	18	.	.	.	83*	32*
COc1cc(C2C(C#N)=C(C)NC3=C2C(=O)c2ccccc23)cc(OC)c1OC (configuration not stated)	16*	78*	94*	88*	74*	5	43	45*
COc1cccc(/C=N/Nc2snc(SC)c2C#N)c1O	2	-83	7	5	11	4	.	.
Oc1c(C(c2cccs2)N2CCN(c3ccccc3)CC2)ccc2cccnc12 (configuration not stated)	4	69*	0	98*	83*	15	-20	-6
COc1cc(/C=N/NS(=O)(=O)c2ccc3ccccc3c2)ccc1OCc1ccc(C(=O)O)cc1	.	65*	5	1	0	1	-18	-5
O=C(Nc1ccc2c(c1)OCCO2)N1CCN(Cc2ccccc2)CC1	2	-63	2	1	6	-1	.	.
O=C(N/N=C/c1cccc(C(F)(F)F)c1)c1cc2c(s1)-c1ccccc1CC2	14	-5	-4	-3	5	2	.	.
CC(=O)ONC(=Nc1ccccc1)c1nonc1N	.	-26	-6	-4	2	1	.	.
O=C(Nc1nnc(-c2ccc(F)cc2)o1)c1cccc([N+](=O)[O-])c1	2	72*	98*	1	10	-2	27	17
Oc1cccc2ccc(Nc3ccccn3)nc12	27	105*	-3	98*	76*	.	102*	14
COc1ccc(-c2cc(C(F)F)n3ncc(C(=O)Nc4cc(C)on4)c3n2)cc1	2	10	-6	-5	5	-3	.	.
O=C(Nc1ccc(Cl)cc1)Nc1cccc(C(=O)O)c1	2	66*	-7	-1	12	1	72*	3
Oc1cccc(C(Nc2nccs2)c2ccc3cccnc3c2O)c1 (configuration not stated)	8	74*	48*	68*	65*	3	92*	63*
O=C(O)c1ccc(-c2ccc(-c3ccccc3)cc2)s1	.	90*	10	.	.	.	92*	4
COC(=O)c1c(N)sc(C(=O)NCCc2ccccc2)c1C	.	93*	2	.	.	.	85*	-2
CSc1nnc(NC(=O)c2ccc3c(c2)OCO3)s1	.	75*	-3	.	.	.	62	-2
O=S(=O)(NCC1CCCO1)c1ccc(Cl)nc1 (configuration not stated)	.	-6	2	-2	-3	-2	.	.
CC(OC(=O)c1ccc2c(=O)n3c(nc2c1)CCCCC3)C(=O)Nc1ncc(Cl)cc1Cl (configuration not stated)	2	-6	-15	-4	4	-3	.	.
Cc1cc2[nH]c(=O)c(=O)[nH]c2cc1S(=O)(=O)NCc1ccc(Cl)cc1	.	-5	-3	.	.	.	.	.
